Data set [1] has as its system ATP. Kind of data set: Binding affinity to ATP at 50 uM in HEPES buffer of pH 7.2 by spectrophotometry. The method in brief: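 UV-vis titration: compound held constant at 50 µM in HEPES pH 7.2, titrated with NaATP (from 10^-2 M stock) over 0–3 equiv; absorbance change followed; binding constant from Benesi–Hildebrand plot.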
Data set [2] in a line: Binding affinity to Mg2+ at 100 uM in HEPES buffer of pH 7.2 by spectrophotometry. The gist of the method: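 Compound at 10^-4 M in 10^-2 M HEPES pH 7.2 titrated with Mg²⁺ (0–0.5 × 10^-4 M); absorbance changes at 270–310, 390–415 and 320–340 nm monitored; binding constant by Benesi–Hildebrand equation.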
Data set [3] relates to Candida albicans. The data set is described as follows: Antifungal activity at Candida albicans CAI4 after 48 hrs by ELISA. As to conditions: CAI4, 48 h. The data set is classed as functional. The method in brief: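 Broth microdilution; CAI4 streaked on YEPD, 30 °C 24 h; compounds serially diluted twofold in YEPD, solvent diluted alongside; growth control column; 30 °C 48 h; OD600 on plate reader; MIC80 = concentration giving 80% growth inhibition vs no-compound growth.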
On the technique in general: An ELISA detects its analyte on a solid surface through an enzyme-linked reagent.

The nature of data set [4]: Binding affinity to P-gp at 5 uM after 30 mins by spectrophotometry. The gist of the method: (§1)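 P-gp vesicles from DC-3F/ADX MDR cells; basal MgATP hydrolysis measured by PK/LDH-coupled NADH oxidation (PEP, NADH), with non-specific ATPase inhibitor; vesicles 5 min at 37 °C, compound added (final 0.05, 0.5, 5 µM) 5 min, MgATP then 20 min at 37 °C; A340 read twice 20 min apart; triplicate; verapamil, vinblastine, progesterone references.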

A short description of data set [5]: Binding affinity to P-gp at 0.5 uM after 30 mins by spectrophotometry. The method in brief: as §1
The nature of data set [6]: Binding affinity to P-gp at 0.05 uM after 30 mins by spectrophotometry. The gist of the method: as §1
Data set [7] can be described thus: Binding affinity to P-gp assessed as increase in basal protein activity at 5 uM after 30 mins by spectrophotometry. The method in brief: as §1
The nature of data set [8]: Binding affinity to P-gp assessed as increase in basal protein activity at 0.5 uM after 30 mins by spectrophotometry. The method in brief: as §1
Data set [9] is described as follows: Binding affinity to P-gp assessed as increase in basal protein activity at 0.05 uM after 30 mins by spectrophotometry. The gist of the method: as §1
Data set [10] in a line: Partition coefficient, log P of the compound. Conditions: octanol/water. The data set is classed as physicochemical.

In brackets after ≈: the same amount, converted by molar mass. Activity calls are given as the source filed them. The rule behind the calls is not given here. A value given as a limit tells only on which side of the number the result lay.

Turning to `O=c1c2ccccc2n(CC(O)CN2CCCC2)c2c(Cl)cccc12` (stereo not given), the figures for the Ka in data set [1] and in data set [2] were 6.57 ×10⁵ /M and 0.95 ×10⁵ /M, respectively. Further, in data set [3], the MIC80 is over 3000 µg/mL.
With `CC(C)N(CC(O)Cn1c2ccccc2c(=O)c2cccc(C(=O)O)c21)C(C)C` (stereo not given), the RBA is 2.05 in data set [4], 1.6 in data set [5] and 1.53 in data set [6]. For the same compound, the Activity was found to be 105% in data set [7], 60% in data set [8] and 53% in data set [9]. The Ka result in [1] was “inactive”. The same compound had a Ka in data set [2] of 2 ×10⁵ /M.
As to `O=C(O)c1cccc2c(=O)c3ccccc3n(CC(O)CN3CCOCC3)c12` (stereo not given), the RBA in data set [4] is 2.66; in data set [5], 2; in data set [6], 1.63. For the same compound, the Activity came out at 166% in [7], 100% in data set [8] and 63% in data set [9]. The Ka result in data set [1] was “inactive”. In data set [2], this compound yielded a Ka of 3.82 ×10⁵ /M. In data set [10], the logP was determined as 0.6.
`CC(C)N(CC(O)Cn1c2ccccc2c(=O)c2cccc(Cl)c21)C(C)C` (stereo not given): the Ka in data set [1] is 1.42 ×10⁵ /M; in [2], 2.2 ×10⁵ /M. In data set [3], this compound came in with an MIC80 of over 3000 µg/mL.
Take `CCN(CC)CC(O)Cn1c2ccccc2c(=O)c2cccc(C(=O)O)c21` (stereo not given): the RBA in data set [4] came out at 2.12; in [5], 1.7; in data set [6], 1.65. Besides, the Activity in [7] was determined as 112%; in data set [8], 70%; in data set [9], 65%. In addition, the Ka entry in [1] was “inactive”. Besides, the Ka in data set [2] turned out to be 7.74 ×10⁵ /M.
As for `COc1ccc(CCN(C)CCCC(C#N)(c2ccc(OC)c(OC)c2)C(C)C)cc1OC` (stereo not given), the RBA came to 2.8 in data set [4], 2.01 in [5] and 1.11 in data set [6].
`O=c1c2ccccc2n(CC(O)CN2CCOCC2)c2c(Cl)cccc12` (stereo not given): the Ka in [1] was determined as 4.08 ×10⁵ /M; in data set [2], 17.1 ×10⁵ /M. This compound had an MIC80 in data set [3] of over 3000 µg/mL.
Take `O=c1c2ccccc2n(CC(O)CN2CCC(N3CCCCC3)CC2)c2c(Cl)cccc12` (stereo not given): the Ka in data set [1] was 11 ×10⁵ /M; in data set [2] it was 18.6 ×10⁵ /M. Moreover, in [3], the MIC80 was over 3000 µg/mL.
On to `CC(=O)[C@H]1CC[C@H]2[C@@H]3CCC4=CC(=O)CC[C@]4(C)[C@H]3CC[C@]12C`, for which the RBA in data set [4] is 1.42; in data set [5] it was 1.11; in data set [6], 1.
With `CCN(CC)CC(O)Cn1c2ccccc2c(=O)c2cccc(Cl)c21` (stereo not given), the Ka was 7.9 ×10⁵ /M in [1] and 0.39 ×10⁵ /M in data set [2]. This compound also displayed an MIC80 in data set [3] of 1500 µg/mL (≈ 4.18 mM).
`CC[C@]1(O)C[C@@H]2CN(CCc3c([nH]c4ccccc34)[C@@](C(=O)OC)(c3cc4c(cc3OC)N(C)[C@H]3[C@@](O)(C(=O)OC)[C@H](OC(C)=O)[C@]5(CC)C=CCN6CC[C@]43[C@@H]65)C2)C1`: the RBA is 1.21 in [4], 1.37 in data set [5] and 0.98 in data set [6].
Take `O=c1c2ccccc2n(CC(O)CN2CCCCC2)c2c(Cl)cccc12` (stereo not given): the results for the Ka in data set [1] and in [2] were 5 ×10⁵ /M and 1.48 ×10⁵ /M, respectively. For the same compound, the MIC80 in [3] was over 3000 µg/mL.
As for `O=C(O)c1cccc2c(=O)c3ccccc3n(CC(O)CN3CCCCC3)c12` (stereo not given), the RBA in data set [4] came to 2.44; in [5], 1.66; in data set [6], 1.57. Besides, the Activity in data set [7] stood at 144%; in data set [8], 66%; in data set [9], 57%. Also, the Ka entry in [1] was “inactive”. Further, the Ka in [2] is 19.7 ×10⁵ /M.

As a reminder, the MIC80 is the lowest concentration that inhibits either 80% of growth or 80% of the strains tested, depending on the study. Low values mean greater potency, high ones weaker potency. As a reminder, the logP is the decadic logarithm of the partition coefficient of the neutral form, usually between octanol and water.

The values above are taken from ChEMBL document CHEMBL1166014, “Targeting efflux pumps-In vitro investigations with acridone derivatives and identification of a lead molecule for MDR modulation” (Bioorg Med Chem, 2010).
